Results from ChEMBL document CHEMBL2401625, “Synthesis and evaluation of pharmacological properties of some new xanthone derivatives with piperazine moiety” (Bioorg Med Chem Lett, 2013).
Calls of active or inactive are those of the source.

Key:
Rattus norvegicus [1] = test: Anticonvulsant activity in Sprague-Dawley rat assessed as protection against maximal electroshock-induced seizures at 30 mg/kg, po after 4 hrs; type: functional, organism-based; set-up: dose 30 mg/kg
Procedure, shortened: (§1)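 Rats dosed orally at 30 mg/kg and tested in MES at several time points after dosing. Protection means seizures were prevented. Result is recorded as number of animals protected over number tested.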

Mus musculus [2] = test: Anticonvulsant activity in CF1 mouse assessed as protection against maximal electroshock-induced seizures at 100 mg/kg, ip after 0.5 hrs; type: functional, organism-based; set-up: dose 100 mg/kg
Procedure, shortened: (§2)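 Mice given compound i.p. at 30, 100 or 300 mg/kg and tested 0.5 or 4 h after dosing. Seizures were induced by maximal electroshock (MES) or subcutaneous metrazole (ScMet). Prevention of seizures counts as protection. Result is recorded as number of animals protected over number tested.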

Mus musculus [3] = test: Anticonvulsant activity in CF1 mouse assessed as protection against maximal electroshock-induced seizures at 30 mg/kg, ip after 0.5 hrs; type: functional, organism-based; set-up: dose 30 mg/kg; procedure, shortened: as §2
[4] = biological target: 5-hydroxytryptamine receptor 7 (Homo sapiens, UniProt P34969); test: Displacement of [3H]5-CT from human 5HT7b receptor expressed in HEK293 cells after 1 hr; type: cell-based
Sequence of 5-hydroxytryptamine receptor 7 (P34969 whole entry): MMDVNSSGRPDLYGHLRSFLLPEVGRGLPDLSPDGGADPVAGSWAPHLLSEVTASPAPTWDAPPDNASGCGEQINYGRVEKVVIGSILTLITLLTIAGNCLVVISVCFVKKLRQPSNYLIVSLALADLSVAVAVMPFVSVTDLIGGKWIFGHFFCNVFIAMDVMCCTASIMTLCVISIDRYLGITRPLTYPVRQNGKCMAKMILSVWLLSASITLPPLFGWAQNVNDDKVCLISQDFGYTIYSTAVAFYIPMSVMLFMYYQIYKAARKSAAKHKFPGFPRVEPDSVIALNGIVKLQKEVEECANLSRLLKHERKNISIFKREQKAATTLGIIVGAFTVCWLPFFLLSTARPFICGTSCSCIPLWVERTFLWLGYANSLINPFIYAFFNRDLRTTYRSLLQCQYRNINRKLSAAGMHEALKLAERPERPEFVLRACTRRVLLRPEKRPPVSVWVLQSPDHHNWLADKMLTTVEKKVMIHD

[5] = biological target: 5-hydroxytryptamine receptor 6 (Homo sapiens, UniProt P50406); test: Displacement of [3H]LSD from human 5HT6 receptor expressed in HEK293 cells after 1 hr; type: cell-based
Sequence of 5-hydroxytryptamine receptor 6 (P50406 whole entry): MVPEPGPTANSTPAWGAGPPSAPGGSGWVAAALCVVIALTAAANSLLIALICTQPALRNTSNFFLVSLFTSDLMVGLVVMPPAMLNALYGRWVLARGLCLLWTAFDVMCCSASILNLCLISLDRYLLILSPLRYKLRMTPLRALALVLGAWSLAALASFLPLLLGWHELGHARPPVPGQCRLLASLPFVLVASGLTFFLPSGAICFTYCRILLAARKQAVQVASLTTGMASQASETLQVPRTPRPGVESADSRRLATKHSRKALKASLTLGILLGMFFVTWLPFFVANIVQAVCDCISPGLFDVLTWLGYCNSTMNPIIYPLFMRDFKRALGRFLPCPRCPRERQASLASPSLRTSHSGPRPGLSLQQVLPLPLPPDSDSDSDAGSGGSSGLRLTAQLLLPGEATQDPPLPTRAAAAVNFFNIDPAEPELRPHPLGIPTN

Rattus norvegicus [6] = test: Anticonvulsant activity in Sprague-Dawley rat assessed as protection against maximal electroshock-induced seizures at 30 mg/kg, po after 0.25 hrs; type: functional, organism-based; set-up: dose 30 mg/kg; procedure, shortened: as §1
Mus musculus [7] = test: Neurotoxicity in CF1 mouse assessed as minimal motor impairment at 30 mg/kg, ip after 4 hrs by rotorod test; type: toxicity, organism-based; set-up: dose 30 mg/kg, route intraperitoneal; details: in vivo
Procedure, shortened: (§3)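 Rotarod neurotoxicity screen in mice dosed i.p. at 30, 100 or 300 mg/kg, read 0.5 or 4 h after dosing. The animal must stay on a rod rotating at 6 rpm without falling, measured 3 times within 1 min. A fall counts as minimal motor impairment. Result is recorded as impaired animals over animals used.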

Mus musculus [8] = test: Neurotoxicity in CF1 mouse assessed as minimal motor impairment at 100 mg/kg, ip after 4 hrs by rotorod test; type: toxicity, organism-based; set-up: dose 100 mg/kg, route intraperitoneal; details: in vivo; procedure, shortened: as §3
Mus musculus [9] = test: Neurotoxicity in CF1 mouse assessed as minimal motor impairment at 300 mg/kg, ip after 0.5 hrs by rotorod test; type: toxicity, organism-based; set-up: dose 300 mg/kg, route intraperitoneal; details: in vivo; procedure, shortened: as §3
Mus musculus [10] = test: Neurotoxicity in CF1 mouse assessed as minimal motor impairment at 30 mg/kg, ip after 0.5 hrs by rotorod test; type: toxicity, organism-based; set-up: dose 30 mg/kg, route intraperitoneal; details: in vivo; procedure, shortened: as §3
Mus musculus [11] = test: Anticonvulsant activity in CF1 mouse assessed as protection against subcutaneous metrazole-induced seizures at 100 mg/kg, ip after 4 hrs; type: functional, organism-based; set-up: dose 100 mg/kg; procedure, shortened: as §2
Mus musculus [12] = test: Anticonvulsant activity in CF1 mouse assessed as protection against subcutaneous metrazole-induced seizures at 100 mg/kg, ip after 0.5 hrs; type: functional, organism-based; set-up: dose 100 mg/kg; procedure, shortened: as §2
Mus musculus [13] = test: Anticonvulsant activity in CF1 mouse assessed as protection against subcutaneous metrazole-induced seizures at 30 mg/kg, ip after 0.5 hrs; type: functional, organism-based; set-up: dose 30 mg/kg; procedure, shortened: as §2
Rattus norvegicus [14] = test: Neurotoxicity in Sprague-Dawley rat assessed as minimal motor impairment at 30 mg/kg, po after 1 hr by rotorod test; details: in vivo
Rattus norvegicus [15] = test: Neurotoxicity in Sprague-Dawley rat assessed as minimal motor impairment at 30 mg/kg, po after 4 hrs by rotorod test; details: in vivo
Rattus norvegicus [16] = test: Neurotoxicity in Sprague-Dawley rat assessed as minimal motor impairment at 30 mg/kg, po after 2 hrs by rotorod test; details: in vivo
Rattus norvegicus [17] = test: Neurotoxicity in Sprague-Dawley rat assessed as minimal motor impairment at 30 mg/kg, po after 0.5 hrs by rotorod test; details: in vivo
Rattus norvegicus [18] = test: Neurotoxicity in Sprague-Dawley rat assessed as minimal motor impairment at 30 mg/kg, po after 0.25 hrs by rotorod test; details: in vivo

Cl.Cl.Cl.O=c1c2ccc(Cl)cc2oc2c(CN3CCN(CCO)CC3)cccc12
14.4 µM: Ki [5]
inactive: Activity (Mus musculus [3]) | Activity (Rattus norvegicus [6]) | Activity (Mus musculus [11]) | Activity (Mus musculus [12]) | Activity (Mus musculus [13])
17.4 µM: Ki [4]
Non-toxic: Activity (Mus musculus [7]) | Activity (Mus musculus [8]) | Activity (Mus musculus [10]) | Activity (Rattus norvegicus [14]) | Activity (Rattus norvegicus [15]) | Activity (Rattus norvegicus [16]) | Activity (Rattus norvegicus [17]) | Activity (Rattus norvegicus [18])
Toxic: Activity (Mus musculus [9])
active: Activity (Rattus norvegicus [1]) | Activity (Mus musculus [2])
